From ChEMBL document CHEMBL4354843, “Structure-Based Design of a Potent and Selective Covalent Inhibitor for SRC Kinase That Targets a P-Loop Cysteine” (J Med Chem, 2020)
The source made the active and inactive calls. The rule behind the calls is not given here.

Key:
[1] = molecular target: Aurora kinase A (Homo sapiens) (UniProt O14965); experiment: Binding affinity to wild-type human partial length AURKA (E122 to K401 residues) expressed in mammalian expression system assessed as residual binding level at 1 uM by Kinomescan method relative to control
[2] = system: Epidermal growth factor receptor (Homo sapiens), P00533 [T790M]; experiment: Binding affinity to human partial length EGFR T790M mutant (R669 to G1022 residues) expressed in mammalian expression system assessed as residual binding level at 1 uM by Kinomescan method relative to control
Method in brief: (§1)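 KinomeScan active site-directed competition binding panel (468 kinases), compound tested at 1 μM. Result expressed as remaining kinase signal versus DMSO control (percent of control).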

[3] = molecular target: Epithelial discoidin domain-containing receptor 1 (Homo sapiens) (UniProt Q08345); experiment: Binding affinity to wild-type human partial length DDR1 (R565 to V876 residues) expressed in bacterial expression system assessed as residual binding level at 1 uM by Kinomescan method relative to control
Method in brief: (§2)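 Active-site-directed competition binding panel of 468 kinases (KinomeScan), compound at 1 μM. The read-out is kinase remaining bound, given as a percentage of the DMSO control. […]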

[4] = molecular target: Calcium/calmodulin-dependent protein kinase type II subunit delta (Homo sapiens) (UniProt Q13557); experiment: Binding affinity to wild-type human partial length CAMK2D (M1 to E329 residues) expressed in bacterial expression system assessed as residual binding level at 1 uM by Kinomescan method relative to control
Sequence of Calcium/calmodulin-dependent protein kinase type II subunit delta (Homo sapiens) (Q13557 whole entry, the tested form may be a part): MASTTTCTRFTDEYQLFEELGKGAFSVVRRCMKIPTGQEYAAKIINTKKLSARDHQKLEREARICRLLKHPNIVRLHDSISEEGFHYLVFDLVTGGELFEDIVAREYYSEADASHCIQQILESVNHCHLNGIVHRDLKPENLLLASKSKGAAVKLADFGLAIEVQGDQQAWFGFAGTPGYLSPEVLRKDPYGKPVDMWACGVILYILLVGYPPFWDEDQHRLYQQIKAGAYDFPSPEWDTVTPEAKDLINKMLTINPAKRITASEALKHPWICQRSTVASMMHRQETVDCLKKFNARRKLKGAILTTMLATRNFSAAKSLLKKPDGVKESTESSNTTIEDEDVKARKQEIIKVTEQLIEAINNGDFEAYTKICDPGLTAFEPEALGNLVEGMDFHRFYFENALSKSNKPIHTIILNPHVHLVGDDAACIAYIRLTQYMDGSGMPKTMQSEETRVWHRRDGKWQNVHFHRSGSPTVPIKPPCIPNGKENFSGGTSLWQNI

[5] = molecular target: Dual specificity mitogen-activated protein kinase kinase; MEK1/2 (Homo sapiens) (UniProt P36507+Q02750); experiment: Inhibition of MEK1/2 in human NCI-H1975 cells assessed as blocking of MEK1/2 pulldown at 1 uM in presence of TL13-68 incubated for 2 hrs by Western blot analysis; format: cell-based
Sequence of Dual specificity mitogen-activated protein kinase kinase; MEK1/2 (Homo sapiens) (P36507 whole entry, looked up): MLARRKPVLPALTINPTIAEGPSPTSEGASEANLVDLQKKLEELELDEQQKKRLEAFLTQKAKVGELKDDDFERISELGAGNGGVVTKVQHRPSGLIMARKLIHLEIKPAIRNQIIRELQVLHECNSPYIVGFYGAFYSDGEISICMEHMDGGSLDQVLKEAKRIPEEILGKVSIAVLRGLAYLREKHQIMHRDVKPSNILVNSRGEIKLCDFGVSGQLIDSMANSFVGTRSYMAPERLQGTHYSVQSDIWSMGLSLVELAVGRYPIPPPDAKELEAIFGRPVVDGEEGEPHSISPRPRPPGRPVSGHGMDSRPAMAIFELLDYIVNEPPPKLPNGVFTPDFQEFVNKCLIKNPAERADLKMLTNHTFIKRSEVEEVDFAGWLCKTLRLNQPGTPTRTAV
Sequence of Dual specificity mitogen-activated protein kinase kinase; MEK1/2 (Homo sapiens) (Q02750 whole entry, looked up): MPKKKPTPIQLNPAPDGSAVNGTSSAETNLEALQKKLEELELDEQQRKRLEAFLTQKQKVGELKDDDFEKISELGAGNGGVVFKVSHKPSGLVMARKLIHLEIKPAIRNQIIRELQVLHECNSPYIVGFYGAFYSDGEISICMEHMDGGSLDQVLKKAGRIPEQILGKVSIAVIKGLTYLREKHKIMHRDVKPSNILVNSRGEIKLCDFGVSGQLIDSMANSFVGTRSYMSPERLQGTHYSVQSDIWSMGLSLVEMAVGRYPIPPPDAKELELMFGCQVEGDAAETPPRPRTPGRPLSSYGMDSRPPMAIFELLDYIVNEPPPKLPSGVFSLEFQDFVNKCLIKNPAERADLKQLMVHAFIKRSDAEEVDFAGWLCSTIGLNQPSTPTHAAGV
Method in brief: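 H1975 or HCC827 cells treated with 1 μM compound or DMSO for 2 h, rinsed twice in cold PBS, and lysed in M-PER with protease/phosphatase inhibitors. Lysate rocked overnight at 4 °C with 1 μM TL13-68, then streptavidin pulldown with five cold washes. Bound kinases detected by Western blot. Two independent experiments.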

[6] = molecular target: Non-receptor tyrosine-protein kinase TNK1 (Homo sapiens) (UniProt Q13470); experiment: Binding affinity to wild-type human full length TNK1 (M1 to P661 residues) expressed in bacterial expression system assessed as residual binding level at 1 uM by Kinomescan method relative to control
Sequence of Non-receptor tyrosine-protein kinase TNK1 (Homo sapiens) (Q13470 whole entry, the tested form may be a part): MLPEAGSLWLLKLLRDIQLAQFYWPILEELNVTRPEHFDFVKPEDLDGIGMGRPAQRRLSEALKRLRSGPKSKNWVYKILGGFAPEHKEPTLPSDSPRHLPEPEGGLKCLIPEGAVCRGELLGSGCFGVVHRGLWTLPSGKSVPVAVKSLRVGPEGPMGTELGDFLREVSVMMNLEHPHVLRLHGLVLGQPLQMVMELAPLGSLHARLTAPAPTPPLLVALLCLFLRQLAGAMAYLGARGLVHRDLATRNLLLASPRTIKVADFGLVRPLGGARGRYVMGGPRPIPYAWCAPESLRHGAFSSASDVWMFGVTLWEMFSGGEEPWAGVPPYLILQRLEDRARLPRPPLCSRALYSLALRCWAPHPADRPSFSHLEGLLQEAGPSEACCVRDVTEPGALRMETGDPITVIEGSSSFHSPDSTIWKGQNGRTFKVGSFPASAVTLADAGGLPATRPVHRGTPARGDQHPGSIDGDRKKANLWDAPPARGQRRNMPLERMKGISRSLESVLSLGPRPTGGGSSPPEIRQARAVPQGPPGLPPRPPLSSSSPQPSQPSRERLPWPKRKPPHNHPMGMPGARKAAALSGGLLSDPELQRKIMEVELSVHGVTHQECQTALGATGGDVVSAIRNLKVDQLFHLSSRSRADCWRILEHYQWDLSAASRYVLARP
Method in brief: (§3)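 KinomeScan, an active site-directed competition binding panel of 468 kinases. The test compound was at 1 μM. The readout is remaining kinase binding as a percentage of the DMSO control. Scores above 35% were treated as weak binding and not listed.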

[7] = molecular target: Cyclin-dependent kinase 8 (Homo sapiens) (UniProt P49336); experiment: Binding affinity to wild-type human partial length CDK8 (M1 to T360 residues) expressed in bacterial expression system assessed as residual binding level at 1 uM by Kinomescan method relative to control
[8] = molecular target: Dual specificity protein kinase CLK1 (Homo sapiens) (UniProt P49759); experiment: Binding affinity to wild-type human full length CLK1 (M1 to I484 residues) expressed in bacterial expression system assessed as residual binding level at 1 uM by Kinomescan method relative to control
Method in brief: (§4)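 Active-site-directed KinomeScan competition binding panel covering 468 kinases, compound tested at 1 μM. Each readout is the kinase signal remaining with compound, expressed as a percentage of the DMSO control. […]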

[9] = molecular target: Serine/threonine-protein kinase PAK 2 (Homo sapiens) (UniProt Q13177); experiment: Binding affinity to wild-type human partial length PAK2 (P151 to R525 residues) expressed in bacterial expression system assessed as residual binding level at 1 uM by Kinomescan method relative to control; method in brief: as §2
[10] = molecular target: Calcium/calmodulin-dependent protein kinase type 1B (Homo sapiens) (UniProt Q6P2M8); experiment: Binding affinity to wild-type human partial length CAMK1B (W9 to A311 residues) expressed in mammalian expression system assessed as residual binding level at 1 uM by Kinomescan method relative to control; method in brief: as §3
Sequence of Calcium/calmodulin-dependent protein kinase type 1B (Homo sapiens) (Q6P2M8 whole entry, the tested form may be a part): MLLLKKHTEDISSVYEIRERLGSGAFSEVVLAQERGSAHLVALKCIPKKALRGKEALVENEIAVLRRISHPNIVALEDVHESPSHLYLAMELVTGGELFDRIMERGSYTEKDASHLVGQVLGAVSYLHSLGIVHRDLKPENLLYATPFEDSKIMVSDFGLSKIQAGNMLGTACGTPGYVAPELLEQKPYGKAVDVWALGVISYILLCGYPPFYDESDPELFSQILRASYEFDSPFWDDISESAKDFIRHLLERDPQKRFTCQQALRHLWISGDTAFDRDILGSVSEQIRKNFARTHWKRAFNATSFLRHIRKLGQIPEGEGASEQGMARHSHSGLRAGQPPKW

[11] = molecular target: Atypical kinase COQ8A, mitochondrial (Homo sapiens) (UniProt Q8NI60); experiment: Binding affinity to wild-type human full length ADCK3 (M280 to Q647 residues) expressed in bacterial expression system assessed as residual binding level at 1 uM by Kinomescan method relative to control; method in brief: as §4
[12] = system: Phosphatidylinositol 4,5-bisphosphate 3-kinase catalytic subunit alpha isoform (Homo sapiens), P42336 [H1047L]; experiment: Binding affinity to human partial length PIK3CA H1047L mutant (R108 to N1068 residues) expressed in mammalian expression system assessed as residual binding level at 1 uM by Kinomescan method relative to control; method in brief: as §1
[13] = system: Epidermal growth factor receptor (Homo sapiens), P00533 [L861Q]; experiment: Binding affinity to human partial length EGFR L861Q mutant (R669 to V1011 residues) expressed in bacterial expression system assessed as residual binding level at 1 uM by Kinomescan method relative to control; method in brief: as §1
[14] = molecular target: Tyrosine-protein kinase JAK1 (Homo sapiens) (UniProt P23458); experiment: Binding affinity to wild-type human partial length JAK1 JH1 catalytic domain (V856 to K1154 residues) expressed in bacterial expression system assessed as residual binding level at 1 uM by Kinomescan method relative to control
[15] = molecular target: Mitogen-activated protein kinase kinase kinase kinase 4 (Homo sapiens) (UniProt O95819); experiment: Binding affinity to wild-type human partial length MAP4K4 (M1 to R310 residues) expressed in bacterial expression system assessed as residual binding level at 1 uM by Kinomescan method relative to control
Sequence of Mitogen-activated protein kinase kinase kinase kinase 4 (Homo sapiens) (O95819 2-1239 limits assumed): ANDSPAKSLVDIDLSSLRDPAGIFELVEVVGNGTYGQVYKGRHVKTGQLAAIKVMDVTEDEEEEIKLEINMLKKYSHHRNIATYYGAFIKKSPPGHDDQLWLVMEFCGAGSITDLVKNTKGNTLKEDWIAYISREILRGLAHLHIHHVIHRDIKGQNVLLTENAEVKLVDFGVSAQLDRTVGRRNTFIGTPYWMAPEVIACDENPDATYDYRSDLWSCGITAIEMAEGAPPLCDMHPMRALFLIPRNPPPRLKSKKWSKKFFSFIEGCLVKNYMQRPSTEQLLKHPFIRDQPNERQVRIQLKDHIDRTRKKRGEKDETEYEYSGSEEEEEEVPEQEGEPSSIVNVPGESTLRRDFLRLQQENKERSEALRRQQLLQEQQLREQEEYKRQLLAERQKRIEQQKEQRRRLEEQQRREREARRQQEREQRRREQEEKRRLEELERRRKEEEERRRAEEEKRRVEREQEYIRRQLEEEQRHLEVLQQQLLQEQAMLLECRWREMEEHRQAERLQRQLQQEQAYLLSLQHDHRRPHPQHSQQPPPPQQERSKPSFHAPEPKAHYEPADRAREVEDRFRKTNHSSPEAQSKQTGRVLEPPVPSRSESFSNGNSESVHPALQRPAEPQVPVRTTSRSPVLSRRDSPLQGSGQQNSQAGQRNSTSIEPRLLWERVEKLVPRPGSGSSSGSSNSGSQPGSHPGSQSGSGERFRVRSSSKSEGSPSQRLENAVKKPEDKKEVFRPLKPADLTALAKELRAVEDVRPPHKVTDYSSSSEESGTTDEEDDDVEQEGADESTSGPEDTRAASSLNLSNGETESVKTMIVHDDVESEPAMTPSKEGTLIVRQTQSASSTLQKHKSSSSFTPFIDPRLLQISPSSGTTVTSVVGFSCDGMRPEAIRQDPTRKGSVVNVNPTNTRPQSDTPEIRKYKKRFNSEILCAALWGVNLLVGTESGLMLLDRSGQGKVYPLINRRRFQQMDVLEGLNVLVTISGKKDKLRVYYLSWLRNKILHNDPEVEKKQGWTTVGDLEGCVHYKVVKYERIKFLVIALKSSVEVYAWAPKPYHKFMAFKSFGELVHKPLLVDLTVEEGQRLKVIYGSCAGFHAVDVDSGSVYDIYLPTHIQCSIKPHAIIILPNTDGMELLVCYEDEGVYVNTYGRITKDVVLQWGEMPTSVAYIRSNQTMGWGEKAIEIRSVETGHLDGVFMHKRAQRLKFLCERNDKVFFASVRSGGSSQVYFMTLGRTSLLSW

[16] = molecular target: CDK4/Cyclin D3 (Homo sapiens) (UniProt P11802+P30281); experiment: Binding affinity to wild-type human full length CDK4/cyclinD3 (M1 to E303 residues) expressed in mammalian expression system assessed as residual binding level at 1 uM by Kinomescan method relative to control; method in brief: as §4
[17] = molecular target: Receptor-type tyrosine-protein kinase FLT3 (Homo sapiens) (UniProt P36888); experiment: Binding affinity to wild-type human partial length FLT3 (V592 to Y969 residues) expressed in bacterial expression system assessed as residual binding level at 1 uM by Kinomescan method relative to control
Sequence of Receptor-type tyrosine-protein kinase FLT3 (Homo sapiens) (P36888 whole entry, the tested form may be a part): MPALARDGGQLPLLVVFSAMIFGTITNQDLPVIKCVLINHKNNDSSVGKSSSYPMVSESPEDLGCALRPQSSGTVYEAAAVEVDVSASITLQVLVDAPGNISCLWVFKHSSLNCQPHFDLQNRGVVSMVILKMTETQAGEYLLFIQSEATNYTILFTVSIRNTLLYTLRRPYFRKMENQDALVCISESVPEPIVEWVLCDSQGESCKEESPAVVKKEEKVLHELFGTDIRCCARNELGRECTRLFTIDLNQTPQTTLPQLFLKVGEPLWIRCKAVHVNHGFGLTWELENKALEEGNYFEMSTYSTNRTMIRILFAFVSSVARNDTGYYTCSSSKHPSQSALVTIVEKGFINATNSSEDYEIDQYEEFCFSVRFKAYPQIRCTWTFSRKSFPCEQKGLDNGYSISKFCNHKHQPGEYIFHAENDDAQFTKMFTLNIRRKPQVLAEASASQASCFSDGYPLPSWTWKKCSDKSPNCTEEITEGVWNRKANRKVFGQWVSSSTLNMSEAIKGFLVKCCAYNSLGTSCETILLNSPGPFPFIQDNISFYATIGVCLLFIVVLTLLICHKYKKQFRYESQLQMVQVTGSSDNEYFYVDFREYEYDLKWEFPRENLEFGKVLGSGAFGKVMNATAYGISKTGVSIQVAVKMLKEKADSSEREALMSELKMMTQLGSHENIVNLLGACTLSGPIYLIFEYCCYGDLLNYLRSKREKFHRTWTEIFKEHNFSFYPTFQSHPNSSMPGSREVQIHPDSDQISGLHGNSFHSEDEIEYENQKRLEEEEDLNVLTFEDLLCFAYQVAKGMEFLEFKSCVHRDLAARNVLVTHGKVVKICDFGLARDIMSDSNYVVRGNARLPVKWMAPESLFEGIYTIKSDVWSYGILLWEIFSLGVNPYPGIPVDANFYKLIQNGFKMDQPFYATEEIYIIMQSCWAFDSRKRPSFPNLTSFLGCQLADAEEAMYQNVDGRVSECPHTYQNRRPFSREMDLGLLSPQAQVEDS

[18] = molecular target: Serine/threonine-protein kinase NIM1 (Homo sapiens) (UniProt Q8IY84); experiment: Binding affinity to wild-type human partial length NIM1 (Q44 to N355 residues) expressed in mammalian expression system assessed as residual binding level at 1 uM by Kinomescan method relative to control
Sequence of Serine/threonine-protein kinase NIM1 (Homo sapiens) (Q8IY84 whole entry, the tested form may be a part): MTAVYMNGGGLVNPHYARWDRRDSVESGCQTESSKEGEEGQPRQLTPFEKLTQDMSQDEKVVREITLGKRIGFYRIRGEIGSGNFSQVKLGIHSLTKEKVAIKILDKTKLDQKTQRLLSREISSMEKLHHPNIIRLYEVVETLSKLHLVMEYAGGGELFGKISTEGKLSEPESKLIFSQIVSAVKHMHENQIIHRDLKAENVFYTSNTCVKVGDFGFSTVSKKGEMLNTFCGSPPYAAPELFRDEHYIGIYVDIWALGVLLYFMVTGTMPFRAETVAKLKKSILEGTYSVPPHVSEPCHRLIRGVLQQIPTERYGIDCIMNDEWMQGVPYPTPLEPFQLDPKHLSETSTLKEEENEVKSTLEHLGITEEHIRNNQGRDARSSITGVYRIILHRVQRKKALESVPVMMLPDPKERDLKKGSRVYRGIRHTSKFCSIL

[19] = molecular target: Serine/threonine-protein kinase PLK1 (Homo sapiens) (UniProt P53350); experiment: Binding affinity to wild-type human partial length PLK1 (A33 to F325 residues) expressed in mammalian expression system assessed as residual binding level at 1 uM by Kinomescan method relative to control
[20] = molecular target: Protein kinase C delta type (Homo sapiens) (UniProt Q05655); experiment: Binding affinity to wild-type human partial length PRKCD (Q328 to D676 residues) expressed in bacterial expression system assessed as residual binding level at 1 uM by Kinomescan method relative to control

Work on C=CC(=O)Nc1ccccc1Nc1nc(Nc2ccc(N3CCN(C)CC3)cc2)ncc1C(=O)Nc1c(C)cccc1Cl yielded an Activity [1] of 100%, an Activity [2] of 100% and an Activity [3] of 1.1%. The Activity [4] was 100%, the inhibition [5] was “inactive” and the Activity [6] was 29%. For the same compound, the Activity [7] was 100%, the Activity [8] was 100% and the Activity [9] was 97%. For the same compound, the Activity [10] was 98%, the Activity [11] was 100% and the Activity [12] was 71%. For the same compound, the Activity [13] was 55%, the Activity [14] was 100% and the Activity [15] was 100%. It also gave an Activity [16] of 100%, an Activity [17] of 99% and an Activity [18] of 100%. For the same compound, the Activity [19] was 100% and the Activity [20] was 100%.
